# Only some compounds are listed: those with a hit (about 4.1% of all), similar ones and a draw of the others.
# MEKK3 PB1 HTS – raises or lowers MEK5 binding to the human MEKK3 PB1 domain. bead-based flow cytometry, Alexa488-MEK5 binding to MEKK3; actives lie on both sides; 0 = blocked by unlabeled MEK5, 100 = vehicle. binding response (% of control), % at 10 µM. actives 1.4% (n = 290,000);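 active means binding response more than 3 SD above or below the average of its plate-row segment, actives on both sides; inconclusive means wells at one plate position flagged as instrument error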;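 further: Alexa488 bead fluorescence after subtracting the streptavidin-only scavenger bead signal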
# Target sequence (Q99759 whole entry, looked up, the tested form may be a part): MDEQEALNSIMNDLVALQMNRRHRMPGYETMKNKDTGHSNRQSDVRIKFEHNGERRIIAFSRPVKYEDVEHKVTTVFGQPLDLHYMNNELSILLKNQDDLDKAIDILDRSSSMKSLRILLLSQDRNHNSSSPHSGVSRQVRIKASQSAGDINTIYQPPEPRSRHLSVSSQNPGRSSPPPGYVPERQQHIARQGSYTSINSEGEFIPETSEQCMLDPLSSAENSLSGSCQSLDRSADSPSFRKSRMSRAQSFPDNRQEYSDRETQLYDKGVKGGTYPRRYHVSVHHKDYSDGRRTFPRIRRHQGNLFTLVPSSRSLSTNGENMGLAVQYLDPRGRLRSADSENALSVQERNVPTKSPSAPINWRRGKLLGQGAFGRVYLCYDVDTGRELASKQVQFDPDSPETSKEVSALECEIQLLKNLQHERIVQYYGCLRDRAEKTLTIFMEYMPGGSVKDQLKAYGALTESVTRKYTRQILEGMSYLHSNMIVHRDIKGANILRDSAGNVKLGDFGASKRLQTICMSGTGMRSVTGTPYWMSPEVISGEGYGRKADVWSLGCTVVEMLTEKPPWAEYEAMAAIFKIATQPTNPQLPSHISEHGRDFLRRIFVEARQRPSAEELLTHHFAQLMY
# MEKK2 WT-MEK5 – raises or lowers MEK5 binding to wildtype human MEKK2 PB1 domain; actives 1.1% (n = 290,000); binding response (% of control), % at 10 µM; bead flow cytometry, Alexa488-MEK5 binding to MEKK2 WT; actives lie on both sides; in the data active means binding response below about 67% or above about 130%; inconclusive means no clear call, values can overlap the other calls; inactive means in between
# MEKK2 mut-MEK5 – signal of MEK5 binding to mutant human MEKK2 PB1 domain; bead flow cytometry, Alexa488-MEK5 binding to MEKK2 mutant; percent response, % at 10 µM; actives 0.35% (n = 290,000); in the data active means percent response above about 24%, passing the limit was not always enough
# NS3 helicase inh – HCV NS3 helicase inhibition. NS3 helicase DNA unwinding, Cy5 molecular beacon fluorescence. inhibition, % at 10.9 µM. actives 0.56% (n = 290,000). AID 1800;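 active means inhibition above the mean of all tested compounds plus 3 SD, set per campaign, cut at about 35% in these data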;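 further: 0% = DMSO wells and 100% = thioflavine S control wells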
#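 Assay system: hepatitis C virus NS3 helicase domain fragment enzyme. Also added: annealed dual-labelled DNA beacon duplex, ATP-started. Timing: 1 h reaction at 25 °C, ATP-initiated. Technique: Cy5 fluorescence at 0 and 60 min, beacon hairpin quenching. Evaluation: % inhibition of unwinding. Replication: one well per compound.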
# T cruzi inh – T. cruzi replication inhibition; T. cruzi beta-gal in NIH3T3, luminescence, 90 h; inhibition, % (no concentration beside the values); actives 1.4% (n = 300,000); AID 1885;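 active means mean inhibition across valid replicates above about 55%, limit read from the data; inconclusive means mean below that limit but half or more replicates reach it; inactive means mean below it, under half of replicates reach it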;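 further: signal also drops with host cell toxicity which is not excluded here; 0% = plate median of DMSO wells and 100% = zero luminescence signal; higher percent means less beta-gal luminescence so fewer parasites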
#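 Assay system: NIH/3T3 fibroblasts plus reporter T. cruzi. Amount: NIH/3T3 cells, 5,000 per well. Buffer or medium: DMEM, 2% fetal bovine serum. Doses: compound pinned at 50 nL/well, DMSO. Schedule: ≥90 h infection period, 3 h prior cell attachment. Signal: luminescent β-galactosidase signal after 60 min lysis. Read-out: parasite load inhibition, %.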
# FID counter – counter-screen for HCV NS3 helicase inhibitors: DNA intercalator displacement; DNA fluorescent intercalator displacement, fluorescence; inhibition, % at 7.9 µM; actives 0.17% (n = 290,000); in the data active means inhibition above about 37%;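 further: 0% = vehicle and 100% = reference compound; higher means more ethidium bromide displaced from hairpin DNA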
# An asterisk follows results filed as active; ? = inconclusive; . = no result given; ! = not confirmed by another sample.
SMILES,MEKK3 PB1 HTS,MEKK2 WT-MEK5,MEKK2 mut-MEK5,NS3 helicase inh,T cruzi inh,FID counter
COc1cc(/C=c2\sc3nc(-c4ccncc4)nn3c2=O)ccc1OC(C)=O,.,.,.,5.8,.,-12.8
CC(=O)NC(CSC(CC(=O)c1ccco1)c1ccc(C)cc1)C(=O)O (configuration not stated),88.0,92.0,-4.0,-5.0,-28.0,0.6
Cc1ccc(N2C(=O)/C(=C/c3ccco3)SC2=S)cc1,101.0,103.0,1.0,9.9,-8.2,-1.4
CCCCC[n+]1cccc2c3ccccc3ccc21,94.0,96.0,-6.0,-18.4,73.2*,19.3
CCOc1ccc(C(=O)NC(=S)Nc2ccccc2N2CCC(C)CC2)cc1[N+](=O)[O-],106.0,104.0,-1.0,-8.6,55.0*,-1.8
C/C(=C\C(=O)c1ccccc1)Nc1ccc(N2CCOCC2)cc1,94.0,93.0,-1.0,7.7,64.2*,-0.8
CC(C)=CCN1CCN(Cc2cc(F)ccc2-n2nc(C)cc2C)CC1CCO (configuration not stated),97.0,91.0,-4.0,-1.7,-2.5,7.8
O=C(/C=C/c1ccc([N+](=O)[O-])s1)N1CCN(c2ccccc2)CC1,100.0,99.0,0.0,-3.5,58.5*,-13.9
CC1(C)CC(=O)C2=C(C1)N(Cc1cccnc1)C(=O)C2(NC(=O)c1cccnc1)C(F)(F)F (configuration not stated),116.0,112.0,6.0,-4.0,11.8,-1.7
CC1CCc2nc3sc4c(c3c(N)c2C1)CCCC4 (configuration not stated),88.0,91.0,-3.0,-10.2,25.4,1.6
O=C(Nc1cc2cccc([N+](=O)[O-])c2oc1=O)c1cccs1,87.0,-8.0*,1.0,-4.6,-16.0,0.7
CC(=O)Oc1cccc(/C=c2\sc3nc(-c4ccco4)nn3c2=O)c1,101.0,101.0,2.0,23.9,-14.0,-14.3
CC(C)N1C(=O)/C(=C/c2nc3ccccc3c(=O)n2-c2ccccc2)c2ccccc21,.,.,.,-1.1,77.3*,-5.9
CCCc1c(CC)c(=N)c2ccccc2n1C,74.0,86.0,-13.0,6.2,71.7*,8.4
COc1ccc(CN2CCN(Cc3ccc(C)cc3)CC2)c(OC)c1,102.0,112.0,7.0,-4.6,56.8*,4.3
O=C(COC(=O)C1CC(=O)N(c2ccc3c(c2)OCCO3)C1)NC1CCCc2ccccc21 (configuration not stated),101.0,100.0,0.0,-2.6,-4.6,-17.7
N#Cc1ccccc1OCC(=O)NC(=O)NCc1ccco1,101.0,99.0,1.0,1.3,18.5,-4.3
Cc1cc2cc(CCNC(=O)CCc3ccccc3)c(=O)[nH]c2cc1C,105.0,102.0,1.0,9.9,6.2,-42.8
Cc1cc(C(=O)CSc2nnc(-c3ccccc3)o2)c(C)n1CC1COc2ccccc2O1 (configuration not stated),103.0,97.0,6.0,14.0,26.3,2.2
Cc1cccc(OCc2nnc(SCC(=O)NC3CCCCC3)n2C)c1,98.0,102.0,-3.0,0.9,14.4,-33.9
Cn1c(SCC(=O)NNC(=O)c2ccc(Br)cc2)nnc1-c1cccnc1,110.0,109.0,7.0,1.6,-9.4,-5.3
CCc1ccc(-c2nc(CN3CCCC(C(=O)NCCc4ccc(OC)c(OC)c4)C3)c(C)o2)cc1 (configuration not stated),102.0,119.0,5.0,-76.7,59.1*,13.7
CSCCC(NC(=O)c1cccc(S(=O)(=O)N2CCOCC2)c1)C(=O)Nc1ccc(F)cc1 (configuration not stated),97.0,100.0,1.0,3.6,-2.6,-10.1
COc1ccccc1/C=C/CN1CCCC(CCC(=O)NCc2ccccc2F)C1 (configuration not stated),100.0,114.0,5.0,-13.1,75.8*,21.9
NC(N)=NS(=O)(=O)c1ccc(NC(=S)NC(=O)c2ccc3c(c2)OCO3)cc1,104.0,99.0,2.0,1.8,-15.1,-3.3
SMILES,MEKK3 PB1 HTS,MEKK2 WT-MEK5,MEKK2 mut-MEK5,NS3 helicase inh,T cruzi inh,FID counter
O=C(Nc1ccc2c(c1)OCO2)NC1CCN(Cc2ccccc2)CC1,99.0,102.0,5.0,-6.0,55.6*,8.5
Cc1cccc(OCC(O)Cn2ccnc2C)c1 (configuration not stated),107.0,116.0,4.0,-27.9,-0.7,-2.3
Cc1ccc2nc(NC(=O)c3ccc(S(=O)(=O)N4CCCc5ccccc54)cc3)sc2c1,88.0,92.0,-2.0,-6.1,13.2,8.2
Cc1cc(SCC(=O)N/N=C/c2ccc(O)cc2O)nc2ccccc12,106.0,102.0,11.0,8.8,69.0*,-23.6
CCCCN(CC)CCCNC(=S)Nc1ccc2nc(N3CCN(CC)CC3)cc(C)c2c1,115.0,138.0*,16.0,11.2,48.9,52.0*
Cc1ccc2[nH]c(=O)c3cc(C(=O)N(C)c4ccc(C)c(C)c4)sc3c2c1,100.0,99.0,0.0,1.7,34.8,-1.9
CCc1ccccc1NC(=O)c1cccc(N2C(=O)C3C4CCC(C4)C3C2=O)c1 (configuration not stated),94.0,97.0,-1.0,19.1,-5.9,-9.8
O=C(NCC1CCCO1)c1sc(=S)n2c1[nH]c(=O)c1ccc(C(=O)N3CCCCC3)cc12 (configuration not stated),101.0,106.0,4.0,26.2,-8.5,16.9
COC(=O)c1ccc(/C=N/NC(=O)C2CC(=O)N(c3ccc(OC)cc3)C2)cc1 (configuration not stated),95.0,91.0,-5.0,-9.7,-19.5,-33.7
CCOc1ccc(CN2CCN(Cc3cccc4c3OCO4)CC2CCO)cc1 (configuration not stated),104.0,103.0,1.0,-1.4,96.9*,3.9
Cc1ccc2nc(/C(C#N)=C\c3ccc(N4CCCCC4)c([N+](=O)[O-])c3)[nH]c2c1,112.0,113.0,11.0,-4.7,72.4*,0.1
CN1C(=O)/C(=C\c2ccccc2F)Sc2ccc(C(=O)NC3CCN(Cc4ccccc4)CC3)cc21,104.0,168.0*,20.0,-39.8,61.1*,14.8
CN1CCN(CCOc2ccc(Cc3ccccc3)cc2)CC1,101.0,103.0,10.0,-25.5,54.8*,26.5
O=S(=O)(Nc1cccc(-c2nnco2)c1)c1ccc(Cl)cc1,102.0,103.0,2.0,0.8,-18.8,-12.4
COc1ccc(C(NC(C)=O)c2cc(Cl)c3cccnc3c2O)cc1OC (configuration not stated),99.0,98.0,-3.0,4.5,57.5*,-19.6
CN1CCC(OC(=O)c2ccccc2Cl)CC1,112.0,104.0,3.0,-0.3,57.8*,3.1
CCN(CC)CCN(C(=O)CN1C(=O)c2ccccc2C1=O)c1nc2cc3c(cc2s1)OCO3,105.0,122.0,14.0,-66.8,57.4*,16.4
Cc1ccc(/C=C2/Sc3ccc(C(=O)N4CCN(C)CC4)cc3NC2=O)cc1,105.0,114.0,12.0,-80.3,9.0,15.5
CC(C)C(=O)NC(c1ccco1)c1ccc2cccnc2c1O (configuration not stated),103.0,107.0,5.0,3.1,50.2,-15.8
Brc1ccccc1OCCCCCN1CCCC1,106.0,122.0,13.0,-6.7,56.7*,2.4
Cc1cc(C)c2c(N)c(C(=O)c3ccc(Cl)c(Cl)c3)sc2n1,104.0,102.0,2.0,21.9,101.3*,0.8

# Compound activity deposited in PubChem BioAssay by several laboratories.
